Read-outs that look alike come from different tables or passages of the source.
Key:
143B = assay: MTT cytotoxicity assay, 143B cells; format: cell-based, human; conditions: 72 h, read-out: cytotoxic activity IC50
Method in brief: (§1)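 Human osteosarcoma cells (from ATCC) were seeded at 5 × 10^3 per well and left to attach overnight at 37 °C, 5% CO2. They were then exposed to test compound for 72 h. Medium was replaced with 0.5 mg/mL MTT in culture medium for 2 h at 37 °C, and formazan was dissolved in DMSO. OD was read at 570 nm, survival was calculated as % of untreated control OD, and runs were done in triplicate.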

MNNG/HOS = assay: MTT cytotoxicity assay, MNNG/HOS cells; format: cell-based, human; conditions: 72 h, read-out: cytotoxic activity IC50
Method in brief: as §1

U2OS = assay: MTT cytotoxicity assay, U2OS cells; format: cell-based, human; conditions: 72 h, read-out: cytotoxic activity IC50
Method in brief: as §1

SaOS-2 = assay: MTT cytotoxicity assay, SaOS-2 cells; format: cell-based, human; conditions: read-out: cytotoxic activity IC50
Method in brief: as §1

[1] = system: osteosarcoma cancer cell lines (MNNG/HOS, U2OS, 143B, SaOS-2); assay: MTT cytotoxicity, summary over osteosarcoma cell lines; format: cell-based, human; conditions: for IC50: Homo sapiens, 72 h, read-out: IC50 range against all OS cell lines
Method in brief: as §1

[2] = MTT cell viability, normal osteoblast cells hFOB 1.19; format: cell-based, human; conditions: human, hFOB 1.19 normal osteoblast cells
Method in brief: (§2)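 Normal human osteoblasts (hFOB 1.19, from ATCC) were exposed to test compound at 0.1, 1.0, 10.0 and 100.0 μM for 72 h. Viability was read by MTT: 0.5 mg/mL for 2 h at 37 °C, DMSO solubilisation, OD at 570 nm. Values are expressed relative to untreated control set at 100%, as mean ± SD (n = 3).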

hFOB 1.19 = assay: as above; format: cell-based, human; conditions: at the tested concentrations (0.1-100 μM), in words
Method in brief: as §2

human IMPDH1 = human IMPDH1 (Homo sapiens, UniProt P20839); assay: IMPDH1 inhibitory assay; format: biochemical
human IMPDH2 = human IMPDH2 (Homo sapiens, UniProt P12268); assay: IMPDH2 inhibitory assay; format: biochemical

Sequence of human IMPDH1 (P20839 whole entry): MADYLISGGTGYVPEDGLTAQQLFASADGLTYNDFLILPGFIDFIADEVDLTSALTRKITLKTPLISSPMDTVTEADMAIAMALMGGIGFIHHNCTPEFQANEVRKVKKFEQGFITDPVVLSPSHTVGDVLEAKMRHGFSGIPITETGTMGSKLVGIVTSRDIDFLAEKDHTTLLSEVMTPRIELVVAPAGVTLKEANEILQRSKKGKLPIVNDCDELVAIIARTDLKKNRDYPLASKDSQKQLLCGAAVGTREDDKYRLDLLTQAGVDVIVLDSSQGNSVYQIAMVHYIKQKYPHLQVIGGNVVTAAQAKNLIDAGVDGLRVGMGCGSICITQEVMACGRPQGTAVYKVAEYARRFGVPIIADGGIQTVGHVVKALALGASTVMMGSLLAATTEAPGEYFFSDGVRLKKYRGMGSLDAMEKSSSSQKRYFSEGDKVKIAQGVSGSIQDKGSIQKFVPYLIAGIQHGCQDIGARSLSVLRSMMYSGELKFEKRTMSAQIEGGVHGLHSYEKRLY

Compound | IC50 (143B; Homo sapiens, 143B) [µM] | IC50 (MNNG/HOS; Homo sapiens, HOS) [µM] | IC50 (U2OS; Homo sapiens, U2OS) [µM] | IC50 (SaOS-2; Homo sapiens, SAOS-2, 72 h) [µM] | IC50 [1] [µM] | other results
COc1c(C)c2c(c(O[Si](C)(C)C(C)(C)C)c1C/C=C(\C)CCC(=O)O[Si](C)(C)C(C)(C)C)C(=O)OC2 [Compound 2a, tert-Butyldimethylsilyl (E)-6-(4-((tert-Butyldimethylsilyl)oxy)-6-methoxy-7-methyl-3-oxo-1,3-dihydroisobenzofuran-5-yl)-4-methylhex-4-enoate] | 4.12 ± 0.28 | 1.36 ± 0.76 | 3.8 ± 0.88 | 5.43 ± 2.87 | 1.36 to 5.43 | 
COc1c(C)c2c(c(O[Si](c3ccccc3)(c3ccccc3)C(C)(C)C)c1C/C=C(\C)CCC(=O)O[Si](c1ccccc1)(c1ccccc1)C(C)(C)C)C(=O)OC2 [Compound 2b, tert-Butyldiphenylsilyl (E)-6-(4-((tert-Butyldiphenylsilyl)oxy)-6-methoxy-7-methyl-3-oxo-1,3-dihydroisobenzofuran-5-yl)-4-methylhex-4-enoate] | 5.85 ± 0.54 | 1.18 ± 0.74 | 2.52 ± 0.96 | 5.8 ± 1.15 | 1.18 to 5.85 | 
COc1c(C)c2c(c(O[Si](C(C)C)(C(C)C)C(C)C)c1C/C=C(\C)CCC(=O)O[Si](C(C)C)(C(C)C)C(C)C)C(=O)OC2 [Compound 2c, Triisopropylsilyl (E)-6-(6-Methoxy-7-methyl-3-oxo-4-((triisopropylsilyl)oxy)-1,3-dihydroisobenzofuran-5-yl)-4-methylhex-4-enoate] | 63.1 ± 3.2 | 6.82 ± 3.51 | 24.43 ± 0.04 | 17.4 ± 9.03 | 6.82 to 63.9 | 
COc1c(C)c2c(c(O)c1C/C=C(\C)CCC(=O)O[Si](c1ccccc1)(c1ccccc1)c1ccccc1)C(=O)OC2 [Compound 2d, Triphenylsilyl (E)-6-(4-Hydroxy-6-methoxy-7-methyl-3-oxo-1,3-dihydroisobenzofuran-5-yl)-4-methylhex-4-enoate] | 1.65 ± 0.26 | 0.64 ± 0.15 | 1.01 ± 0.4 | 2.27 ± 0.68 | 0.64 to 2.27 | viability at 72 h, 0.1 µM [2]: 93.9 ± 1.01%; viability at 72 h, 1 µM [2]: 92 ± 1.78%; viability at 72 h, 10 µM [2]: 84.5 ± 2.95%; viability at 72 h, 100 µM [2]: 73.3 ± 1.39%; cytotoxicity to human normal osteoblast cells (hFOB 1.19) (hFOB 1.19): low cytotoxicity; Ki (human IMPDH1; read-out: Ki,app (apparent tight-binding inhibition constant), IMPDH1, IMP 100 μM, NAD+ 200 μM, NO = No inhibition observed): > 100 µM; Ki (human IMPDH2): 1.8 µM; fold more potent than carbon compound 2e ([1]; 143B and SaOS cell lines, versus 2e): 2 to 3 fold
COc1c(C)c2c(c(O)c1C/C=C(\C)CCC(=O)OC(c1ccccc1)(c1ccccc1)c1ccccc1)C(=O)OC2 [Compound 2e, Trityl (E)-6-(4-Hydroxy-6-methoxy-7-methyl-3-oxo-1,3-dihydroisobenzofuran-5-yl)-4-methylhex-4-enoate] | 5.13 ± 1.1 | 0.68 ± 0.11 | 0.98 ± 0.035 | 4.83 ± 0.5 | 0.68 to 5.13 | 
COc1c(C)c2c(c(O[Si](C)(C)C(C)(C)C)c1C/C=C(\C)CCC(=O)O)C(=O)OC2 [Compound 3a, (E)-6-(4-((tert-Butyldimethylsilyl)oxy)-6-methoxy-7-methyl-3-oxo-1,3-dihydroisobenzofuran-5-yl)-4-methylhex-4-enoic acid] | 3.9 ± 0.76 | 0.86 ± 0.2 | 2.31 ± 1.26 | 4.55 ± 2.6 |  | 
COc1c(C)c2c(c(O[Si](C(C)C)(C(C)C)C(C)C)c1C/C=C(\C)CCC(=O)O)C(=O)OC2 [Compound 3c, (E)-6-(6-Methoxy-7-methyl-3-oxo-4-((triisopropylsilyl)oxy)-1,3-dihydroisobenzofuran-5-yl)-4-methylhex-4-enoic acid] | 6.31 ± 0.4 | 2.68 ± 1.02 | 3.75 ± 1.06 | 5.44 ± 0.82 |  | 
COc1c(C)c2c(c(O)c1C/C=C(\C)CCC(=O)O[Si](c1ccccc1)(c1ccccc1)C(C)(C)C)C(=O)OC2 [Compound 4b, tert-Butyldiphenylsilyl (E)-6-(4-Hydroxy-6-methoxy-7-methyl-3-oxo-1,3-dihydroisobenzofuran-5-yl)-4-methylhex-4-enoate] | 6.8 ± 1.41 | 13 ± 4.24 | 1.85 ± 0.07 | 1.85 ± 0.35 |  | 
COc1c(C)c2c(c(O)c1C/C=C(\C)CCC(=O)O[Si](C(C)C)(C(C)C)C(C)C)C(=O)OC2 [Compound 4c, Triisopropylsilyl (E)-6-(4-Hydroxy-6-methoxy-7-methyl-3-oxo-1,3-dihydroisobenzofuran-5-yl)-4-methylhex-4-enoate] | 35 ± 9.9 | 5.7 ± 0.71 | 0.92 | 5.5 ± 1.51 |  | 
COc1c(C)c2c(c(O[Si](c3ccccc3)(c3ccccc3)C(C)(C)C)c1C/C=C(\C)CCC(=O)ON1C(=O)c3ccccc3C1=O)C(=O)OC2 [Compound 5a, 1,3-Dioxoisoindolin-2-yl (E)-6-(4-((tert-Butyldiphenylsilyl)oxy)-6-methoxy-7-methyl-3-oxo-1,3-dihydroisobenzofuran-5-yl)-4-methylhex-4-enoate] | 31 ± 1.41 | 19.5 ± 3.54 | 10.2 ± 3.89 | 12 |  | 
COc1ccc(CCOC(=O)CC/C(C)=C/Cc2c(OC)c(C)c3c(c2O[Si](c2ccccc2)(c2ccccc2)C(C)(C)C)C(=O)OC3)cc1 [Compound 5c, 4-Methoxyphenethyl (E)-6-(4-((tert-Butyldiphenylsilyl)oxy)-6-methoxy-7-methyl-3-oxo-1,3-dihydroisobenzofuran-5-yl)-4-methylhex-4-enoate] | 14.5 ± 4.95 | 43.5 ± 2.12 | 10.2 ± 1.06 | 39.5 ± 0.71 |  | 
COc1c(C)c2c(c(O)c1C/C=C(\C)CCC(=O)ON1C(=O)c3ccccc3C1=O)C(=O)OC2 [Compound 6a, 1,3-Dioxoisoindolin-2-yl (E)-6-(4-Hydroxy-6-methoxy-7-methyl-3-oxo-1,3-dihydroisobenzofuran-5-yl)-4-methylhex-4-enoate] | 4.85 ± 1.48 |  | 1.38 ± 0.6 | 6.9 |  | 
COc1c(C)c2c(c(O)c1C/C=C(\C)CCC(=O)OCCc1ccc(F)cc1)C(=O)OC2 [Compound 6b, 4-Fluorophenethyl (E)-6-(4-Hydroxy-6-methoxy-7-methyl-3-oxo-1,3-dihydroisobenzofuran-5-yl)-4-methylhex-4-enoate] | 2 ± 0.14 |  | 7 ± 2.12 | 5.75 ± 1.06 |  | 
COc1ccc(CCOC(=O)CC/C(C)=C/Cc2c(O)c3c(c(C)c2OC)COC3=O)cc1 [Compound 6c, 4-Methoxyphenethyl (E)-6-(4-Hydroxy-6-methoxy-7-methyl-3-oxo-1,3-dihydroisobenzofuran-5-yl)-4-methylhex-4-enoate] | 2.6 ± 0.28 | 38 ± 11.3 | 7.35 ± 1.63 | 9 ± 1.41 |  | 
COc1c(C)c2c(c(O)c1C/C=C(\C)CCC(=O)O)C(=O)OC2 [MPA 1, Mycophenolic acid, reference compound] | 1.55 ± 0.49 | 0.64 ± 0.08 | 0.68 ± 0.04 | 4 ± 0.28 | 0.64 to 4 | viability at 72 h, 0.1 µM [2]: 74.3 ± 4.24%; viability at 72 h, 1 µM [2]: 20.1 ± 1.41%; viability at 72 h, 10 µM [2]: 7.13 ± 0.67%; viability at 72 h, 100 µM [2]: 3.38 ± 3.4%; Ki (human IMPDH1): 0.136 µM
(E)-6-(4-((tert-Butyldimethylsilyl)oxy)-6-methoxy-7-methyl-3-oxo-1,3-dihydroisobenzofuran-5-yl)-4-methylhex-4-enoic acid [Compound 3b] |  |  |  |  |  | IC50 (143B; 143B cells, MTT): 4.74 ± 0.76 µM; IC50 (MNNG/HOS; MNNG cells, MTT): 1.15 ± 0.35 µM; IC50 (U2OS; U2OS cells, MTT): 2.96 ± 2.32 µM; IC50 (SaOS-2; SaOS cells, MTT, 72 h): 4.58 ± 1.05 µM

— paper PMC11843339 (ACS Bio & Med Chem Au, 2024)
